Assay outcomes (PubChem)
MC4R ag barr – MC4R agonists recruiting beta-arrestin, primary screen, cell-based, luminescence, agonist arm of biased-ligand search; Melanocortin receptor 4 (Homo sapiens), P32245; U2OS MC4R beta-arrestin complementation; percent of melanotan II response, DMSO zero; activation, % at 8.9 µM; actives 0.98% (n = 360,000); AID 540308, 2011;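 active = activation above a per-plate cutoff, the mean activation of sample wells on that plate plus 3 SD, cut at about 8% in these data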
m5-HT2A agonist – mouse Htr2a agonists via beta-arrestin recruitment, primary screen, cell-based, luminescence; AID 624169, 2012; activation, % at 7.6 µM; CHO-K1 mHTR2A beta-arrestin complementation; percent of 30 µM serotonin response; actives 0.66% (n = 360,000);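 active = activation above a run cutoff, the mean activation of all tested compounds plus 3 SD, cut at about 14% in these data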
EBI2 antag – EBI2 receptor antagonists, beta-arrestin recruitment, primary screen, cell-based, luminescence, 7a,25-OHC stimulation, uHTS | G-protein coupled receptor 183 (Homo sapiens), P32249 | 7a,25-OHC stimulated | inhibition, % at 5 µM | actives 0.81% (n = 360,000) | AID 651636, 2012; in the data active = inhibition above about 38%;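 also: enzyme fragment complementation signal reports receptor beta-arrestin coupling in cells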
Target sequence (P32249 whole entry, looked up, the tested form may be a part): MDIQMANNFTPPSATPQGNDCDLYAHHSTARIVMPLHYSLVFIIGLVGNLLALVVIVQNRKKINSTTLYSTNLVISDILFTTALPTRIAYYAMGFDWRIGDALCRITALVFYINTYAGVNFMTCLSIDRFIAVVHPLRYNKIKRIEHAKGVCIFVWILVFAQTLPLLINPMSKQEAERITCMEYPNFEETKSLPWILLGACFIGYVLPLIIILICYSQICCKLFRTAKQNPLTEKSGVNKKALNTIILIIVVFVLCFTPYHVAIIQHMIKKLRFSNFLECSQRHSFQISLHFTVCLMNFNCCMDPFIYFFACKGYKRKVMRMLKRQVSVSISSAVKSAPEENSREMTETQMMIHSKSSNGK
MC4R antagonist – MC4R antagonists of cAMP signaling, primary screen, cell-based, TR-FRET, antagonist arm of biased-ligand search | Melanocortin receptor 4 (Homo sapiens), P32245 | MC4R-expressing cells, MTII-stimulated cAMP, LANCE TR-FRET | inhibition, % at 6.5 µM | actives 0.48% (n = 360,000) | AID 540295, 2011;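 active = inhibition above its plate's cutoff, the mean of tested wells on that plate plus 3 SD, cut at about 29% in these data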
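system = U2OS cells with stable human MC4R expression | also added = Melanotan II challenge after compound preincubation | dosing = one concentration, 6.5 µM nominal | incubation = compound 30 min, challenge 1 h, detection 1 h | measured by = TR-FRET with Eu-cAMP and labeled anti-cAMP, 671 nm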
MOR ag counter – OPRM1 agonists via beta-arrestin recruitment, confirmation, counter-screen for mouse HTR2A agonist project, cell-based, luminescence, single concentration; actives 5.3% (n = 2,300); activation, % at 9.3 µM; U2OS OPRM1 beta-arrestin PathHunter; DMSO 0%, DAMGO 9.3 µM 100%; AID 624380, 2012; shares compounds with m5-HT2A agonist;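 active = mean activation above the mean of DMSO-only wells plus 3 SD, cut at about 0.5% in these data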
m5-HT2A ag conf – mouse HTR2A agonists, beta-arrestin recruitment, confirmation, cell-based, luminescence, CHO-K1 PathHunter, triplicate; shares compounds with m5-HT2A agonist; DMSO 0%, 30 µM serotonin 100%; activation, % at 7.6 µM; actives 19% (n = 2,300); AID 624381, 2012;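 active = mean activation across triplicates above the hit threshold derived in the original primary screen, cut at about 15% in these data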
Large screens that a line does not name were inactive (follow-up assays come after a bar, where shown). This is a sample that favours compounds with a hit; in the whole collection about 2.8% have one here.

CC(C)(C)c1ccc(C(=O)N2CCN(Cc3ccccc3)CC2)cc1	none
CN(Cc1ccccc1)C(=O)c1ccc2sc([C@@H]3O[C@H](CO)[C@H](O)[C@H](O)[C@H]3O)nc2c1	m5-HT2A agonist 21.1 | MOR ag counter inactive | m5-HT2A ag conf inactive
O=C(Cn1cnc2ccccc2c1=O)N1CCN(Cc2ccc3c(c2)OCO3)CC1	m5-HT2A agonist 15 | MOR ag counter inactive | m5-HT2A ag conf 47
CCCOc1ccc(N2C(=O)C/C(=C\c3ccccc3)C2=O)cc1	none
CC(C)Cn1c(SCC(=O)NCCCN2CCCC2=O)nc2ccccc21	m5-HT2A agonist 16 | MOR ag counter inactive | m5-HT2A ag conf inactive
CCCc1cc(=O)n2nc(N3CCC(C(=O)NCc4ccco4)CC3)sc2n1	none
O=C(Nc1ccc(C(=O)O)cc1)/C(=C\c1ccccc1)NC(=O)c1ccccc1	m5-HT2A agonist 18 | MOR ag counter inactive | m5-HT2A ag conf inactive
CCCC(=O)NC(=S)Nc1cccc(NC(=O)c2ccccc2)c1	none
CN(c1ccc(C(=O)N2CCN(Cc3ccccc3)CC2)cc1)S(=O)(=O)c1ccc(Cl)cc1	m5-HT2A agonist 15.2 | MOR ag counter inactive | m5-HT2A ag conf 64.4
O=C(CCCN1C(=O)CSc2ncccc21)N1CCN(Cc2ccccc2)CC1	m5-HT2A agonist 107.3 | MOR ag counter inactive | m5-HT2A ag conf inactive
Cc1ccc(-c2nc3c4ccccc4ccn3c2Cc2ccsc2)cc1	none (no result: MC4R ag barr, MC4R antagonist)
COc1cc(C)nc(NS(=O)(=O)c2ccccc2Cl)n1	m5-HT2A agonist 31 | MOR ag counter inactive | m5-HT2A ag conf inactive
O=C(Cc1cc(C(F)(F)F)cc(C(F)(F)F)c1)Nc1c(-c2ccccc2)[nH][nH]c1=O	m5-HT2A agonist 28 (no result: MC4R ag barr, MC4R antagonist) | MOR ag counter inactive | m5-HT2A ag conf inactive
COc1ccc2nc3ccccc3nc2c1NC(=O)c1ccc(Br)cc1	none
CCOC(=O)C1CCCN(S(=O)(=O)c2ccc(OC)cc2)C1 (configuration not stated)	m5-HT2A agonist 23.6 | MOR ag counter inactive | m5-HT2A ag conf inactive
Cc1cc(NC(=O)c2ccc3sc([C@@H]4O[C@H](CO)[C@H](O)[C@H](O)[C@H]4O)nc3c2)no1	m5-HT2A agonist 20.8 | MOR ag counter inactive | m5-HT2A ag conf inactive
O=C(O)C1CC=CCC1C(=O)NCCc1csc(-c2ccccc2)n1 (configuration not stated)	m5-HT2A agonist 16 | MOR ag counter inactive | m5-HT2A ag conf inactive
COc1ccc(Nc2nnc(SCC(=O)NC(=O)Nc3ccc4c(c3)OCCO4)s2)cc1	none
Cc1ccc(S(=O)(=O)N2C[C@H]3[C@H]4C(=O)N(c5ccccc5)C(=O)[C@H]4C[C@H](OC(=O)NCc4ccccc4)[C@@]3(O)C2)cc1	none
O=c1cc(-c2ccc(C(F)(F)F)cc2)oc2ccccc12	m5-HT2A agonist 16 | MOR ag counter inactive | m5-HT2A ag conf inactive
O=C(CN(c1ccc(F)cc1)S(=O)(=O)c1ccc2c(c1)OCCO2)N1CCOCC1	m5-HT2A agonist 25 | MOR ag counter inactive | m5-HT2A ag conf inactive
CC1(C)Oc2ccc3ccc(=O)oc3c2/C(=C/Nc2ccccn2)C1=O	none
CCOc1ccc(CCN2C(=S)N([C@@H](Cc3ccc(O)cc3)CN3CCC[C@@H]3CN3C(=S)NC[C@@H]3CC(C)C)C[C@@H]2CC(C)C)cc1	none (no result: MC4R ag barr, MC4R antagonist)
COCCCN1C(=O)C(CC(=O)NCCCCc2ccccc2)CC(C(=O)N(C(C)C)C(C)C)=C1C (configuration not stated)	none (no result: MC4R ag barr, MC4R antagonist)
CC(C(=O)N1CCc2ccccc21)N1CCN(S(=O)(=O)c2cccc(C(F)(F)F)c2)CC1 (configuration not stated)	none
O=C(O)/C=C/C(=O)NCCc1cccc(Cl)c1	m5-HT2A agonist 26 | MOR ag counter inactive | m5-HT2A ag conf inactive
CCc1ccc(CN2CCN(C(=O)c3ccco3)CC2)cc1	m5-HT2A agonist 15.0 | MOR ag counter inactive | m5-HT2A ag conf 123.2
O=c1cc(C(F)(F)F)[nH]c2ccc(C(F)(F)F)cc12	m5-HT2A agonist 26.2 | MOR ag counter inactive | m5-HT2A ag conf inactive
FC(F)(F)c1ccccc1NC(=S)NC1CCN(Cc2ccccc2)CC1	m5-HT2A agonist 17 | MOR ag counter inactive | m5-HT2A ag conf inactive
COc1cc(Cl)c(S(=O)(=O)N2CCOCC2)cc1Cl	m5-HT2A agonist 14.5 | MOR ag counter inactive | m5-HT2A ag conf inactive
CC1(OC(=O)C2CCCC2)C(=O)C=C2C=C(c3ccsc3)N(C3CC3)C=C2C1=O (configuration not stated)	m5-HT2A agonist 14.8 | MOR ag counter inactive | m5-HT2A ag conf inactive
COCCn1c(=O)[nH]c2cc(C(=O)N3CCN(c4cccc(C)c4C)CC3)ccc2c1=O	m5-HT2A agonist 15.1 | MOR ag counter inactive | m5-HT2A ag conf inactive
Cc1c(C(=O)Nc2cccc([N+](=O)[O-])c2)sc2ncn(CC(=O)N3CCOCC3)c(=O)c12	none
COc1ccc([C@@H]2C[C@H]3[C@@H](CN2S(=O)(=O)c2ccccc2)C(=O)C[C@@H](c2cccc(Cl)c2)N3S(=O)(=O)c2ccc(C)cc2)cc1	none (no result: MC4R ag barr, MC4R antagonist)
Cc1cc2nc(NC(=O)C3(C)CCCN(C(C)C)C3)[nH]c2cc1C (configuration not stated)	none
C[C@@H]1CN([C@@H](C)CO)C(=O)c2cc(Br)cnc2O[C@@H]1CN(C)Cc1ccc(Oc2ccccc2)cc1	none
CCCS(=O)(=O)NC(=O)C1(C)CCN(C(=O)c2ccnc(Cl)c2)C1 (configuration not stated)	none
CCNC(=O)C1(C)CCCN(C(=O)c2cc(C)nn2C(C)(C)C)C1 (configuration not stated)	none
CCCCNC(=O)c1nc(-c2cc3ccccc3[nH]2)oc1-c1cccc(C(F)(F)F)c1	m5-HT2A agonist 16 (no result: MC4R ag barr, MC4R antagonist) | MOR ag counter 0.7 | m5-HT2A ag conf inactive
COCCNC(=O)c1cnn2c(C(F)(F)F)cc(-c3ccc(C)cc3)nc12	none
COc1cc(NC(=O)c2ccco2)c(OC)cc1NC(=O)Nc1ccc(Cl)cc1	m5-HT2A agonist 14.7 | MOR ag counter inactive | m5-HT2A ag conf inactive
Cc1csc2c(N3CCN(C(=O)NC(C)(C)C)CC3)ncnc12	m5-HT2A agonist 41.1 | MOR ag counter inactive | m5-HT2A ag conf inactive
CCOC(=O)N1CCC(c2cc(=O)n3[nH]cc(C(=O)OC)c3n2)CC1	m5-HT2A agonist 20 | MOR ag counter inactive | m5-HT2A ag conf inactive
COc1ccccc1-c1cnc(C(O)c2cc(C)ccc2C)[nH]1 (configuration not stated)	none
